Test [1] has as its target T1, Beta-2 adrenergic receptor (Homo sapiens, UniProt P07550). In words: Antagonist activity at beta2 adrenergic receptor (unknown origin) expressed in HEK293 cell assessed as inhibition of isoproterenol-induced cAMP production preincubated for 15 mins followed by isoproterenol addition and measured after 15 mins. The test is classed as functional, cell-based. Background: Cyclic AMP is a second messenger, typically raised through Gs and lowered through Gi signalling.

Test [2] is filed under the species Homo sapiens. In words: Selectivity ratio of IC50 for antagonist activity at beta1 adrenergic receptor (unknown origin) stably expressed in HEK293 cell membranes to IC50 for antagonist activity at beta2 adrenergic receptor (unknown origin) stably expressed in HEK293 cell membranes. It counts as cell-based.
The species entered for test [3] is Homo sapiens. In words: Selectivity ratio of Ki for displacement of [3H]DHA from beta1 adrenergic receptor (unknown origin) stably expressed in HEK293 cell membranes to displacement of [3H]DHA from beta2 adrenergic receptor (unknown origin) stably expressed in HEK293 cell membranes. Background: In a radioligand displacement assay an active substance lowers the binding of a labelled ligand.

Test [4] deals with T2, Beta-1 adrenergic receptor (Homo sapiens, UniProt P08588). In words: Displacement of [3H]DHA from beta1 adrenergic receptor (unknown origin) stably expressed in HEK293 cell membranes measured after 90 mins by scintillation counting analysis.
Test [5] addresses T1, Beta-2 adrenergic receptor. In words: Antagonist activity at beta2 adrenergic receptor (unknown origin) stably expressed in HEK293 cell membranes assessed as inhibition of isoproterenol-induced cAMP production preincubated for 15 mins followed by isoproterenol addition and measured after 30 mins by TR-FRET assay. The test is classed as functional, cell-based.
The target of test [6] is T1, Beta-2 adrenergic receptor. Kind of test: Displacement of [3H]DHA from beta2 adrenergic receptor (unknown origin) stably expressed in HEK293 cell membranes measured after 90 mins by scintillation counting analysis. To be noted: for Ki: read-out: pKi (converted).
The target of test [7] is T2, Beta-1 adrenergic receptor. In words: Antagonist activity at beta1 adrenergic receptor (unknown origin) stably expressed in HEK293 cell membranes assessed as inhibition of isoproterenol-induced cAMP production preincubated for 15 mins followed by isoproterenol addition and measured after 30 mins by TR-FRET assay. The test is classed as cell-based. The procedure, abridged: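 Membranes from HEK293 cells stably overexpressing β1AR; ligand's blockade of isoproterenol-stimulated cAMP production measured; pIC50 as mean ± SEM from 3-8 independent experiments run in duplicate.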

Consider 27 molecules from ChEMBL document CHEMBL4373696, “Probing the Existence of a Metastable Binding Site at the β2-Adrenergic Receptor with Homobivalent Bitopic Ligands” (J Med Chem, 2019).

pIC50, pKi: −log10 of the molar value.

The term pIC50 denotes the IC50 on a negative log10 scale, so that one unit is a factor of ten. Broadly, the pKi is the Ki on a negative log10 scale, so that one unit is a factor of ten. The low end stands for a large Ki, the high end for a small Ki.

T2 sequence (P08588 whole entry): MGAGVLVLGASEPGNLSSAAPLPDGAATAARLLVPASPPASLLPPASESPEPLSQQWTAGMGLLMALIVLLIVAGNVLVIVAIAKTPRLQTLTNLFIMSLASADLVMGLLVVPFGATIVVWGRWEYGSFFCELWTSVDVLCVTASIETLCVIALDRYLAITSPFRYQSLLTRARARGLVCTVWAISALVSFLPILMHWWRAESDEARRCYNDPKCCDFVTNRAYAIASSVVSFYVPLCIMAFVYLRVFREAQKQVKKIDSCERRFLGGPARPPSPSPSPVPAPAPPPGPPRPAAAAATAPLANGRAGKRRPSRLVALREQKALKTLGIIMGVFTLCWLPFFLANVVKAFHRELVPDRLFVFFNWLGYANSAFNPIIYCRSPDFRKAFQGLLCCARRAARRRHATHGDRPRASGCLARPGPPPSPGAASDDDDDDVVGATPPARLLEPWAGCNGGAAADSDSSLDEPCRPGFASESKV
T1 sequence (P07550 whole entry): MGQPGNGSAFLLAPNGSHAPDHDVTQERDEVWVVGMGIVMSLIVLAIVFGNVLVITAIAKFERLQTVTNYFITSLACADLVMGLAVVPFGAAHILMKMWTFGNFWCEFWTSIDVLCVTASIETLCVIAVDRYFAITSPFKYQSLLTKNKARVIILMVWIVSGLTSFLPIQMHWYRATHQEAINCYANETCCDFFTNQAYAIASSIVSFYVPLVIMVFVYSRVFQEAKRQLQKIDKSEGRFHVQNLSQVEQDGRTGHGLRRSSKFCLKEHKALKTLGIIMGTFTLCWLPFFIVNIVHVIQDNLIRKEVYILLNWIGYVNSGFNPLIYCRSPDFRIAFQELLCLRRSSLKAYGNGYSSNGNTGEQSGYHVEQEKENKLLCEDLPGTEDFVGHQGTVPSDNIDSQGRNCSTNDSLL

Turning to `CC(C)NC[C@H](O)COc1ccccc1CCCn1cc(CNCc2cn(CCCc3ccccc3OC[C@@H](O)CNC(C)C)nn2)nn1`, the pIC50 was 8.92 in test [1], 8.54 in test [5] and 8.33 in test [7]. In the test filed under Homo sapiens [2], the Ratio IC50 is 1.6. In the test filed under Homo sapiens [3], the Ratio Ki amounted to 2.51. This molecule showed a pKi in test [4] of 8.96. Also, the Ki in test [6] is 0.000437 µM.
As to `CC(C)NC[C@H](O)COc1ccccc1CCCNC(=O)NCCCc1ccccc1`, the pIC50 in test [5] is 7.85.
On to `CC(C)NC[C@H](O)COc1ccccc1CCCCCCCCCCc1ccccc1OC[C@@H](O)CNC(C)C`, for which the results for the pIC50 in test [1], in test [5] and in test [7] were 7.86, 8.42 and 7.95, respectively. For the same molecule, the Ratio IC50 in the test filed under Homo sapiens [2] turned out to be 2.9. Besides, in the test filed under Homo sapiens [3], the Ratio Ki is 1.2. The pKi in test [4] was 8.74. Also, in test [6], the Ki was 0.00151 µM.
For `CC(C)NC[C@H](O)COc1ccccc1CCC(=O)NCCNC(=O)CCc1ccccc1OC[C@@H](O)CNC(C)C`, the pIC50 in test [1] was 8.48; in test [5] it was 7.12; in test [7], 5.69. The Ratio IC50 in the test filed under Homo sapiens [2] stood at 26.5. For the same molecule, in the test listed under Homo sapiens [3], the Ratio Ki was determined as 22.9. The same molecule had a pKi in test [4] of 6.57. Moreover, in test [6], the Ki is 0.0117 µM.
Consider `CC(C)NC[C@H](O)COc1ccccc1CCn1cc(CNCc2cn(CCc3ccccc3OC[C@@H](O)CNC(C)C)nn2)nn1`, for which the pIC50 in test [1] was 8.69; in test [5], 8.33; in test [7] it was 7.71. For the same molecule, the Ratio IC50 in the test filed under Homo sapiens [2] is 4.2. In the test filed under Homo sapiens [3], the Ratio Ki came out at 3.24. For the same molecule, the negative-log Ki (pKi) in test [4] is 8.54. Also, in test [6], the Ki is 0.000891 µM.
Consider `CC(C)NC[C@H](O)COc1ccccc1CCC(=O)NCCCNC(=O)CCc1ccccc1OC[C@@H](O)CNC(C)C`, for which, in the test listed under Homo sapiens [2], the Ratio IC50 came to 214. In addition, the pIC50 was 8.08 in test [5] and 5.75 in test [7].
For `COc1ccccc1CCCC(=O)NCCNC(=O)CCCc1ccccc1OC[C@@H](O)CNC(C)C`, the pIC50 in test [5] is 8.41.
`CC(C)NC[C@H](O)COc1ccccc1CCCC(=O)NCCNC(=O)CCCc1ccccc1OC[C@@H](O)CNC(C)C`: the pIC50 is 8.81 in test [1], 8.18 in test [5] and 7.58 in test [7]. For the same molecule, the Ratio IC50 in the test filed under Homo sapiens [2] amounted to 4. Further, the Ratio Ki in the test filed under Homo sapiens [3] was determined as 11.8. In addition, the negative logarithm of the Ki (pKi) is 8.05 in test [4] and 8.89 in test [6]. Besides, the Ki in test [6] is 0.000759 µM.
Consider `CC(C)NC[C@H](O)COc1ccccc1CCCC(=O)NCCCCNC(=O)CCCc1ccccc1OC[C@@H](O)CNC(C)C`, for which, in the test filed under Homo sapiens [2], the Ratio IC50 came to 16.2. Also, the pIC50 was 7.95 in test [5] and 6.74 in test [7].
As for `CC(C)NC[C@H](O)COc1ccccc1CCCCCCCCc1ccccc1OC[C@@H](O)CNC(C)C`, the pIC50 in test [1] was 8.28; in test [5], 8.63; in test [7] it was 7.70. Also, in the test listed under Homo sapiens [2], the Ratio IC50 is 8.6. In addition, the Ratio Ki in the test filed under Homo sapiens [3] was found to be 5.25. This molecule also had a pKi in test [4] of 8.38. Besides, the Ki in test [6] is 0.000794 µM.
On to `CC(C)NC[C@H](O)COc1ccccc1CCCNC(=O)NCCCc1ccccc1OC[C@@H](O)CNC(C)C`, for which the negative-log IC50 (pIC50) was 8.80 in test [1], 8.12 in test [5] and 6.43 in test [7]. For the same molecule, the Ratio IC50 in the test listed under Homo sapiens [2] turned out to be 49.2. Further, the Ratio Ki in the test listed under Homo sapiens [3] came out at 38. For the same molecule, the pKi in test [4] was 7.35; in test [6], 8.72. In addition, in test [6], the Ki was 0.00117 µM.
For the molecule `CC(C)NC[C@H](O)COc1ccccc1CCCCNC(=O)NCCCCc1ccccc1OC[C@@H](O)CNC(C)C`, the pIC50 in test [1] is 8.75; in test [5], 8.80; in test [7], 7.84. For the same molecule, the Ratio IC50 in the test filed under Homo sapiens [2] came to 9.2. Moreover, the Ratio Ki in the test filed under Homo sapiens [3] was 10.5. This molecule also showed a pKi in test [4] of 8.40. Besides, the Ki in test [6] was 0.00038 µM.
For `CC(C)NC[C@H](O)COc1ccccc1-n1cc(CNCc2cn(-c3ccccc3OC[C@@H](O)CNC(C)C)nn2)nn1`, the pIC50 is 7.92 in test [1], 6.77 in test [5] and 5.44 in test [7]. Further, in the test listed under Homo sapiens [2], the Ratio IC50 was determined as 21.4. The Ratio Ki in the test filed under Homo sapiens [3] turned out to be 12.3. The pKi in test [4] was 6.32. In addition, in test [6], the Ki is 0.0389 µM.
For the molecule `CCCNC(=O)NCCCc1ccccc1OC[C@@H](O)CNC(C)C`, in test [5], the pIC50 is 7.07.
Take `CC(C)NC[C@H](O)COc1ccccc1CC(=O)NCCNC(=O)Cc1ccccc1OC[C@@H](O)CNC(C)C`: the pIC50 in test [1] is 6.67; in test [5], 5.58; in test [7], 4.96. In the test listed under Homo sapiens [2], the Ratio IC50 was 4.1. In addition, the Ratio Ki in the test filed under Homo sapiens [3] stood at 5.5. In test [4], this molecule showed a pKi of 5.59. For the same molecule, in test [6], the Ki was 0.468 µM.
Turning to `CC(C)NC[C@H](O)COc1ccccc1Cn1cc(CNCc2cn(Cc3ccccc3OC[C@@H](O)CNC(C)C)nn2)nn1`, the pIC50 in test [1] was 8.20; in test [5], 7.19; in test [7], 6.31. Moreover, the Ratio IC50 in the test listed under Homo sapiens [2] amounted to 7.6. In the test filed under Homo sapiens [3], the Ratio Ki is 5.37. The same molecule had a negative logarithm of the Ki (pKi) in test [4] of 7.08. In test [6], the Ki was 0.0155 µM.
`CC(C)NC[C@H](O)COc1ccccc1CCCCCCc1ccccc1OC[C@@H](O)CNC(C)C`: the pIC50 in test [1] is 8.49; in test [5], 8.42; in test [7], 7.56. In the test listed under Homo sapiens [2], the Ratio IC50 came out at 7.2. Also, the Ratio Ki in the test filed under Homo sapiens [3] stood at 6.76. Also, in test [4], the negative logarithm of the Ki (pKi) was 8.19. The Ki in test [6] is 0.000955 µM.
For the molecule `CC(C)NC[C@H](O)COc1ccccc1CCNC(=O)NCCc1ccccc1OC[C@@H](O)CNC(C)C`, the pIC50 in test [1] is 8.66; in test [5], 7.79; in test [7], 6.90. For the same molecule, in the test filed under Homo sapiens [2], the Ratio IC50 is 7.7. Further, the Ratio Ki in the test listed under Homo sapiens [3] is 5.62. In test [4], this molecule showed a pKi of 7.71. Also, the Ki in test [6] was 0.00347 µM.
On to `CC(C)NC[C@H](O)COc1ccccc1CCCC(=O)NCCNC(=O)CCCc1ccccc1`, for which, in test [5], the negative-log IC50 (pIC50) is 8.23.
Regarding `CC(C)NC[C@H](O)COc1ccccc1CCCCCCCCCCCCc1ccccc1OC[C@@H](O)CNC(C)C`, the pIC50 in test [1] is 7.59; in test [5], 8.16; in test [7] it was 7.86. Moreover, the Ratio IC50 in the test filed under Homo sapiens [2] was found to be 2. Moreover, the Ratio Ki in the test listed under Homo sapiens [3] was 1.1. Besides, the pKi in test [4] is 8.90. For the same molecule, the Ki in test [6] is 0.00115 µM.
As for `CCCC(=O)NCCNC(=O)CCCc1ccccc1OC[C@@H](O)CNC(C)C`, in test [5], the pIC50 was 7.19.
`CC(C)NC[C@H](O)COc1ccccc1OCCOCCOc1ccccc1OC[C@@H](O)CNC(C)C`: the Ratio IC50 in the test listed under Homo sapiens [2] was found to be 5. Also, the pIC50 is 7.33 in test [5] and 6.63 in test [7].
Regarding `CC(C)NC[C@H](O)COc1ccccc1CCCC(=O)NCCCNC(=O)CCCc1ccccc1OC[C@@H](O)CNC(C)C`, the Ratio IC50 in the test listed under Homo sapiens [2] amounted to 4.3. Besides, the pIC50 is 8.19 in test [5] and 7.55 in test [7].
The like results for `CC(C)NC[C@@H](O)COc1ccccc1CCCC(=O)NCCNC(=O)CCCc1ccccc1OC[C@H](O)CNC(C)C` were, in that order, 20.9, 6.67 and 5.35.
`COc1ccccc1CCCNC(=O)NCCCc1ccccc1OC[C@@H](O)CNC(C)C`: the pIC50 in test [5] is 7.86.
As for `CC(C)NC[C@H](O)COc1ccccc1OCCOCCOCCOc1ccccc1OC[C@@H](O)CNC(C)C`, the Ratio IC50 in the test listed under Homo sapiens [2] was 1.3. The pIC50 is 7.13 in test [5] and 7.01 in test [7].
On the same counts, the results for `CC(C)NC[C@H](O)COc1ccccc1CCCCCNC(=O)NCCCCCc1ccccc1OC[C@@H](O)CNC(C)C` are 3.2, 8.76 and 8.25.
